Inconclusive results are not listed.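 Rule for the calls, unless noted: active = inhibition over a set limit, the all-compound mean plus 3 SD, in both replicate runs; inconclusive = over that limit in just one replicate run; inactive = at or under that limit in both runs.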
Legend:
[1] = OD615 S. cerevisiae growth inhibition, permissive medium, pilot counter-assay, permissive growth control for S. cerevisiae lifespan shortening project (AID 705;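 active = growth inhibition above 25% in both replicates, a cutoff set 3 SD above the mean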); conditions: OD615, 24 h, at 10 µM, active compounds read high
Method in brief: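 assay system = Saccharomyces cerevisiae strain carrying genetically modified DeaD replicative-lifespan system | medium = SC raffinose/galactose permissive medium | dosing = 10 µM single dose, 0.25% DMSO | schedule = 24 h compound exposure at 30 °C after 4 h pre-growth | measured by = OD at 615 nm | read-out basis = growth inhibition from lowered OD615 after 24 h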

[2] = Restrictive medium S. cerevisiae growth inhibition, OD615, pilot screen of yeast lifespan reduction project, restrictive growth control (AID 706;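 active = growth inhibition above a set limit, 3 SD over mean compound inhibition, in both replicates, cut at about 43% in these data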;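 note: modified DeaD lifespan yeast strain shifted to restrictive glucose medium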); conditions: OD615, 48 h, at 10 µM, active compounds read high
Method in brief: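 Buffer or medium: CSMM-D glucose medium. Material: genetically modified Saccharomyces cerevisiae, DeaD replicative lifespan assay strain. Times: 48 h compound exposure at 30 °C. Measured by: optical density at 615 nm.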

[3] = viability gain of MRP-1-high H69AR cells under doxorubicin, pilot screen, MRP-1 activator project, CellTiter-Glo, duplicate (AID 807;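 active = viability increase at or above a cutoff of the median across tested compounds plus 3 SD, cut at about 8.5% in these data, passing the limit was not always enough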;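 note: compound pretreatment 18-22 h then 72 h combined with doxorubicin; 0% = doxorubicin alone and 100% = vehicle without doxorubicin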); conditions: H69AR viability with doxorubicin, CellTiter-Glo luminescence; at 10 µM; active compounds read high
[4] = growth suppression of beta-catenin knockout HCT116, pilot screen, human colon tumor cells (AID 823;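 active = cell viability at or below a set limit in both duplicate runs, the limit being the all-compound median minus 4 SD, cut at about 23% in these data, passing the limit was not always enough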;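 note: 0% = wells killed by 20 µM Hyamine and 100% = untreated DMSO cell wells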); conditions: CellTiter-Glo, 60 h, at 10 µM, active compounds read low
[5] = growth suppression of PTEN-deleted HCT116, pilot screen, cell-based, HCT116 clonal line, CellTiter-Glo (AID 824;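 active = viability at or below 27.92% in each of two runs, the all-compound median minus 4 SD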;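 note: 0% = 20 µM Hyamine control and 100% = vehicle cell control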); conditions: 60 h, at 10 µM, active compounds read low
[6] = inhibitors of the yeast RAM network, pilot screen, dse1pr::URA3 reporter, 5-FOA selection (AID 869);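 note: 0% = DMSO wells with no growth and 100% = 10 µM 1-NA-PP1 with full growth; RAM network block rescues cells from 5-FOA so hits raise OD615 growth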; conditions: S. cerevisiae dse1pr::URA3 5-FOA growth, OD615, 2 d; at 10 µM; active compounds read high; strain carries analog-sensitive mutant Cbk1 kinase
[7] = RAM signaling pathway blockade in yeast – S. cerevisiae, Pdr1DBD-CYC8 efflux-inhibited sensitized strain, primary screen (AID 1298;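 active = RAM network inhibition above 8.4% in each of two replicates, 3 SD over the compound average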;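 note: 0% = DMSO untreated cells without growth and 100% = 10 µM 1-NA-PP1 full growth; higher means more yeast growth rescued from 5-FOA killing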); conditions: S. cerevisiae cbk1-as DSE1-URA3 strain, 5-FOA growth OD615, 2 d; at 50 µM; active compounds read high

COc1ccc(C(=O)Nc2ccc3oc(-c4cccc(F)c4)nc3c2)cc1OC
inactive: growth inhibition [1] -9.88% | growth inhibition [2] -5.71% | viability increase [3] -2.46% | viability [4] 95.1% | viability [5] 90.3% | inhibition [6] 3.53% | RAM network inhibition [7] 3.33%

c1ccc(-c2nnn(C34CC5CC(CC(C5)C3)C4)n2)cc1
inactive: growth inhibition [1] -4.34% | growth inhibition [2] -0.125% | viability increase [3] 0.19% | viability [4] 90.8% | viability [5] 84.9% | inhibition [6] 0.215% | RAM network inhibition [7] 5.67%

COC(=O)C1=C(C)OC(N)=C(C#N)C1c1ccccc1F (stereo unspecified)
inactive: growth inhibition [1] -9.68% | growth inhibition [2] -3.74% | viability increase [3] -3.38% | viability [4] 94.9% | viability [5] 98.1% | inhibition [6] -0.37% | RAM network inhibition [7] -0.76%

Cc1sc2nc(SCC(=O)N(CCO)CCO)n(C3CCCCC3)c(=O)c2c1C
inactive: growth inhibition [1] -10.3% | growth inhibition [2] 0.44% | viability increase [3] -2.54% | viability [4] 99% | viability [5] 104% | inhibition [6] 2.33% | RAM network inhibition [7] 10.7%

CCSc1nnc(NC(=O)c2cccc(OCc3c(C)noc3C)c2)s1
inactive: growth inhibition [1] 1.08% | growth inhibition [2] 21.9% | viability increase [3] 0.55% | viability [4] 98.2% | viability [5] 92.6% | inhibition [6] 2.79% | RAM network inhibition [7] 4.07%

COc1ccc(C2(C(F)(F)F)NC(=O)N(C)C(=O)N2C)cc1 (stereo unspecified)
inactive: growth inhibition [1] -14.7% | growth inhibition [2] -19.5% | viability increase [3] -0.46% | viability [4] 99% | viability [5] 101% | inhibition [6] 1.11% | RAM network inhibition [7] 2.74%

C=CCn1c(=O)/c(=C/c2cc(OC)c(OC)c(OC)c2)s/c1=C(/C#N)c1nc2ccccc2n1C
inactive: growth inhibition [1] -4.25% | growth inhibition [2] 8.29% | viability increase [3] -3.61% | viability [4] 46.3% | viability [5] 50.9% | inhibition [6] 3.67% | RAM network inhibition [7] 4.52%

COc1ccc(N=C(C)C2=C(O)COC2=O)cc1
inactive: growth inhibition [1] -1.31% | growth inhibition [2] 5.13% | viability increase [3] -3.62% | viability [4] 97.6% | viability [5] 99% | inhibition [6] 1.12% | RAM network inhibition [7] 5.23%

O=C1c2ccccc2C(=O)C1c1ccncc1
inactive: growth inhibition [1] 4.93% | growth inhibition [2] -1.51% | viability increase [3] -1.88% | viability [4] 92.6% | viability [5] 91.3% | inhibition [6] 0.79% | RAM network inhibition [7] -0.62%

CN(C)CCNC(=O)c1ccc(CS(=O)(=O)c2c(Cl)cccc2Cl)o1
inactive: growth inhibition [1] -2.3% | growth inhibition [2] -9.77% | viability increase [3] -1.24% | viability [4] 99.2% | viability [5] 97.6% | inhibition [6] 2.96% | RAM network inhibition [7] -1.13%

CCOC(=O)c1nn(-c2ccccc2)c(=O)c2c(N)scc12
inactive: growth inhibition [1] -4.99% | growth inhibition [2] -1.54% | viability increase [3] -3.93% | viability [4] 102% | viability [5] 107% | inhibition [6] 2.98% | RAM network inhibition [7] 4.03%

CC(=NCCc1ccccc1)C1=C(O)COC1=O
inactive: growth inhibition [1] 4.12% | growth inhibition [2] -6.99% | viability increase [3] -2.71% | viability [4] 98.2% | viability [5] 99.9% | inhibition [6] 0.87% | RAM network inhibition [7] 2.27%

CCCCNc1nc2c(c(=O)n(C)c(=O)n2C)n1CCC
inactive: growth inhibition [1] -8.32% | growth inhibition [2] -0.415% | viability increase [3] 0.36% | viability [4] 97.1% | viability [5] 96% | inhibition [6] -0.375% | RAM network inhibition [7] 1.74%

O=C(CCS(=O)(=O)c1cccc2nonc12)N1CCOCC1
inactive: growth inhibition [1] -6.54% | growth inhibition [2] -14.3% | viability increase [3] -2.16% | viability [4] 88% | viability [5] 100% | inhibition [6] 2.56% | RAM network inhibition [7] 2.65%

CCOC(=O)c1ccc(NC(=O)c2nccnc2C(=O)O)cc1
inactive: growth inhibition [1] -4.96% | growth inhibition [2] -2.24% | viability increase [3] -1.42% | viability [4] 98.1% | viability [5] 96.6% | inhibition [6] 1.07% | RAM network inhibition [7] -0.42%

COC(=O)C(CCSC)NC(=O)Cn1ncc2c(=O)oc3ccc(C)cc3c21 (stereo unspecified)
inactive: growth inhibition [1] 6.62% | growth inhibition [2] -7.95% | viability increase [3] -3.14% | viability [4] 113% | viability [5] 91.3% | inhibition [6] 0.875% | RAM network inhibition [7] 1.93%

CCCCCCSc1nc2c(c(=O)[nH]c(=O)n2C)n1C
inactive: growth inhibition [1] -0.55% | growth inhibition [2] 22.7% | viability increase [3] -4.63% | viability [4] 82% | viability [5] 90.3% | inhibition [6] 0.395% | RAM network inhibition [7] 1.1%

O=C(NCC1CCCO1)c1ccc2c(=O)n(CCc3ccccc3)c(=O)[nH]c2c1 (stereo unspecified)
inactive: growth inhibition [1] -3.02% | growth inhibition [2] -27% | viability increase [3] -1.15% | viability [4] 104% | viability [5] 102% | inhibition [6] 4.28% | RAM network inhibition [7] 3.8%
